Compound activity (PubChem)
This is a sample that favours compounds with a hit; in the whole collection about 3.8% have one here.
KCNK9 block: human KCNK9 channel inhibition. Q9NPC2. HEK293 KCNK9, FluxOR thallium flux fluorescence; active compounds read low. B-score at 10 µM. 310,000 tested, 1.2% active;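 active means ratio B-score over 3 SD below the library mean, with starting fluorescence within 5 SD of its mean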;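 further: negative B-score means less thallium flux so channel inhibition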
Target sequence (Q9NPC2 whole entry, looked up): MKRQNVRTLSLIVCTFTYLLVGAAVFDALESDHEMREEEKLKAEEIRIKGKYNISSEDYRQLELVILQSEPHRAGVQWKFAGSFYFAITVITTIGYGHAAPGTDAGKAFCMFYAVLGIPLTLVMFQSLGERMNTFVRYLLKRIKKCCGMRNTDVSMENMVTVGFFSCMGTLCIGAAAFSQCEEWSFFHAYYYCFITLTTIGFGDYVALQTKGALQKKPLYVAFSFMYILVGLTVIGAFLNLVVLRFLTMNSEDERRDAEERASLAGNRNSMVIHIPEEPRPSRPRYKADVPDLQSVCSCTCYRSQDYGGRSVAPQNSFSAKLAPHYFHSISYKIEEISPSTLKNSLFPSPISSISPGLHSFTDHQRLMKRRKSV
KCNQ1 act: human KCNQ1 channel potentiation or activation; P51787; AID 2648; B-score at 10 µM; CHO-K1 KCNQ1, thallium flux FluxOR fluorescence; active compounds read high; 310,000 tested, 0.35% active;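 active means fluorescence ratio B-score, a plate-corrected score, at least three library SD, with initial intensity B-score within 5 SD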
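System: Stable KCNQ1 CHO-K1 line | Incubation: 90 min dye loading and 20 min compound exposure, both at room temperature | Measure: Ratio B score | Medium: Assay buffer for compound exposure, DMSO matched across wells | Compound dosing: Single-concentration screen | Probe or stimulus: K+/Tl+ depolarizing stimulus | Measured by: Kinetic FluxOR fluorescence, 10 s baseline plus 110 s post-stimulus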
KCNK3 inh: human KCNK3 channel inhibition, primary screen | B-score at 10 µM | 340,000 tested, 0.84% active | CHO-KCNK3 thallium flux, FluxOR fluorescence; active compounds read low | O14649;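 active means B-score under library mean minus 4 SD, starting fluorescence ratio at most library mean plus 5 SD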;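 further: more negative B-score means stronger inhibition of thallium flux through KCNK3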
Kir21 block: inhibitors of mouse Kir2.1 inward-rectifier potassium channel | HEK293-Kir2.1, FluxOR thallium flux fluorescence; active compounds read low | B-score at 10 µM | 310,000 tested, 0.85% active | AID 1672;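 active means fluorescence ratio B-score at or below minus 3 SD of library scores, with starting-brightness B-score within 2 SD, cut at about -4.2 in these data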;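 further: channel flux triggered by added potassium and thallium sulfate stimulus; B-score of peak minus minimum fluorescence over baseline after thallium stimulus; more negative B-score means stronger Kir2.1 block with less thallium influx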
hERG protect: shields human hERG channel from block by proarrhythmic agents. Q12809. CHO-hERG, FluxOR thallium flux, dofetilide IC70 present. activation (rescue from dofetilide block), less the hit threshold, % at 10 µM. 310,000 tested, 0.51% active. AID 1511;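 active means activation above the mean of controls blocked by dofetilide plus 5 SD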;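 further: thallium influx through hERG after potassium depolarization seen as dye fluorescence rise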
KCNQ1 block: human KCNQ1 channel inhibition; P51787; AID 2642; B-score at 10 µM; 310,000 tested, 1.3% active; CHO-K1 KCNQ1, FluxOR thallium flux fluorescence; active compounds read high;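 active means compounds whose thallium flux B-score, printed positive for inhibition, exceeds three library SD while starting fluorescence stays within three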;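 further: channel opened by potassium depolarization with thallium stimulus after 20 min compound exposure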
KCNK9 block conf: human KCNK9 inhibitor confirmation | shares compounds with KCNK9 block | HEK293 KCNK9 cells, FluxOR thallium flux fluorescence | inhibition, % at 10 µM | 4,900 tested, 43% active | AID 492992;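 active means thallium signal inhibited by more than 5 SD of the compound-free buffer control wells, on both duplicate plates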;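 further: 0% = assay buffer control wells without compound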
Kir2-1 spec: tests whether KCNK9 modulators also affect mouse Kir2.1 | inhibition, % at 10 µM | shares compounds with KCNK9 block | 4,900 tested, 4% active | Kir2.1 cells, FluxOR thallium flux fluorescence;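 active means thallium signal drop more than 5 SD beyond the mean of the no-compound control wells, seen in both duplicate plates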;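 further: signal is fluorescence rise after thallium addition divided by baseline fluorescence; plate controls were assay buffer only for no effect and full block by chlorpromazine control for full effect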
KCNK9 uninduced: non-induced cell nonspecific activity of KCNK9 modulators. shares compounds with KCNK9 block. 4,900 tested, 40% active. inhibition, % at 10 µM. non-induced KCNK9-HEK293, FluxOR thallium flux. AID 492997;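 active means thallium signal drop beyond 5 SD of the untreated control mean, on both duplicate plates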;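 further: plate controls were buffer only IC0 wells for no effect and SID17386958 at its maximal inhibitory level for full effect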
KCNK3 confirm: human KCNK3 channel inhibition, confirmation assay | CHO-KCNK3 thallium flux, FluxOR fluorescence; 0% buffer, 100% carvedilol maximal block | ratio percent of control, % at 10 µM | AID 651638 | shares compounds with KCNK3 inh | 2,400 tested, 99% active;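 active means ratio percent of control, averaged over triplicates, above buffer control mean plus 5 SD, cut at about 64% in these data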;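 further: ratio is the fluorescence rise from min to max over baseline after thallium stimulus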
KCNK3 uninduced: counter-screen for KCNK3 inhibitors: effect in non-induced cells; shares compounds with KCNK3 inh; non-induced KCNK3 parental cells, FluxOR thallium flux; active compounds read low; thallium flux ratio (lower = more inhibition) at 10 µM; 2,400 tested, 40% active; AID 651747;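 active means thallium flux ratio, averaged over three wells, more than 5 SD below the buffer control mean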;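 further: host cells are CHO cells without KCNK3 induction; ratio is peak minus trough fluorescence over baseline then normalized to buffer controls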
An asterisk follows results filed as active; i = inactive; · = no result given.

SMILES	KCNK9 block	KCNQ1 act	KCNK3 inh	Kir21 block	hERG protect	KCNQ1 block	KCNK9 block conf	Kir2-1 spec	KCNK9 uninduced	KCNK3 confirm	KCNK3 uninduced
CCOC(=O)c1cc(-c2ccccc2)sc1NC(=O)CSc1nnnn1C	-9.62*	i	-10.6*	-0.93	-6.7	i	54.0%*	i	32.0%*	104.3*	i
CC(C)(C)n1nnnc1C(c1ccccn1)N(Cc1ccccc1)Cc1ccc(Cl)cc1 (centres undefined)	-16.2*	i	-9.22*	0.96	-0.2	i	59.5%*	i	46.5%*	99.7*	0.15*
Cc1c(C(=O)N2CCN(CC(=O)Nc3ccccc3Cl)CC2)oc2ccc(Br)cc12	·	·	i	·	·	·	·	·	·	·	·
Cc1ccc(C)n1-n1c(C)nc2sc(-c3ccccc3)cc2c1=O	i	i	i	-1.9	-11.2	i	i	i	i	·	·
O=C(NNC(=O)c1ccccc1OCc1ccccc1)c1ccccc1F	-9.76*	i	-11.4*	0.95	-13.4	i	29.0%*	i	23.5%*	117.7*	0.154*
COc1cccc(-c2nn(C)c3sc(C(=O)NCc4ccc5c(c4)OCO5)cc23)c1	-12.5*	i	-11.2*	0.54	-17.8	i	57.5%*	i	24.0%*	99.0*	i
CC/C(=N/N=C(/CC)c1ccc(O)cc1)c1ccc(O)cc1	-15.2*	i	-9.62*	-1.75	-3.6	i	55.5%*	i	30.5%*	92.0*	i
Cc1ccc(NC(=S)N(CCN2CCCCC2)Cc2ccco2)cc1Cl	-8.24*	i	-10.1*	1.14	-9.8	i	i	i	26.5%*	108.0*	i
O=S(=O)(c1cc(Cl)ccc1Cl)N1CCN(Cc2ccc3c(c2)OCO3)CC1	i	i	-9.71*	0.27	-8.7	i	i	i	26.5%*	112.7*	0.159*
C=CCN1C(=O)/C(=C\C=C2\N(C)c3ccccc3C2(C)C)SC1=S	i	i	i	-3.06	-9.6	i	·	·	·	·	·
C=CCOC(=O)C1=C(C)NC(=O)NC1c1cc2c(cc1Br)OCO2 (centres undefined)	i	i	i	0.14	-3.0	i	·	·	·	·	·
CN(Cc1cnn(-c2ccc(F)cc2)c1)Cc1nc(Cc2ccccc2)no1	i	i	i	0.04	-14.1	i	i	i	i	·	·
Cc1cc(-c2ccc(C(C)C)c(S(=O)(=O)N3CCC(C)CC3)c2)on1	-17*	i	-16.6*	-0.02	-5.5	15*	66.5%*	i	53.0%*	74.7*	i
Cc1nc2ccc(NC(=O)CCC3CCCC3)cc2s1	i	i	i	0.08	-5.1	i	·	·	·	·	·
O=C(Cn1ncc2c([nH]c3ccccc32)c1=O)NCC1CCN(Cc2ccccc2F)CC1	i	i	i	0.09	-7.9	i	·	·	·	·	·
Cc1cnc(=O)[nH]c1SCc1cccc([N+](=O)[O-])c1	i	i	i	-0.99	-7.2	i	·	·	·	·	·
Cc1cc(C)c2oc(=O)cc(CN3CCCCC3)c2c1	i	i	i	-0.82	-0.8	i	i	i	i	·	·
Cc1ccc(COn2c(-c3ccc(Cl)cc3Cl)nc3ncccc32)cc1	-11.2*	i	-9.6*	-5.12*	-15.3	i	55.5%*	i	42.0%*	120.0*	0.146*
COc1ccc(-c2oc(NC(=O)CCl)c(C#N)c2-c2ccc(OC)cc2)cc1	i	i	i	-0.02	-3.4	i	·	·	·	·	·
Cc1sc(NC(=O)c2ccco2)c(CN2CCN(c3ccccc3)CC2)c1C	-9.91*	i	i	-0.06	-14.5	i	35.0%*	i	35.0%*	112.7*	i
